M1 antagonist = blocks the rat M1 muscarinic receptor response to acetylcholine | CHO-M1 cells, Fluo-4 calcium, ACh EC80 antagonist mode; hits give low values | P08482 | B-score at 10 µM | actives 3.4% (n = 64,000);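 active = calcium fluorescence response, raw or row-and-column corrected B-score, differing from the plate sample mean either way at a set confidence level, mostly lower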
Target sequence (P08482 whole entry, looked up): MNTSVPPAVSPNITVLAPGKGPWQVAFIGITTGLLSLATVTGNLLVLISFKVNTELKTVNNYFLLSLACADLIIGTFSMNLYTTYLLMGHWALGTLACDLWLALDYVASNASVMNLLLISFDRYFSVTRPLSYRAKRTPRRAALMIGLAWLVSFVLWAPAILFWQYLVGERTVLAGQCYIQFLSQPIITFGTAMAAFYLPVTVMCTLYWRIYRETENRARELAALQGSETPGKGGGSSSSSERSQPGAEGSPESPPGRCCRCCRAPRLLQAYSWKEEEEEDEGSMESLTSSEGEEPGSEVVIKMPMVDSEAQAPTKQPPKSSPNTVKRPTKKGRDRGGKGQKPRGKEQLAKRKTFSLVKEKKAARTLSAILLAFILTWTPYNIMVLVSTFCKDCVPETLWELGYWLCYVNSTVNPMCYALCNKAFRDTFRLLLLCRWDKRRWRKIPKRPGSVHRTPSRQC
HEK293 NFkB inh = inhibitors of the PMA/ionomycin-induced NF-kB reporter in HEK293 cells. HEK-293 NF-kB luciferase reporter, luminescence. inhibition, % at 3 µM. actives 0.21% (n = 62,000). AID 465;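 active = inhibition above the mean of all tested compounds plus 3 SD, cut at about 40% in these data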
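Material: HEK-293 cells with stable firefly luciferase reporter driven by four HIV NF-kB elements / Also added: PMA plus ionomycin mix as NF-kB-activating stimulus / Compound dosing: 3 µM once, 0.30% DMSO / Times: 1 h pretreatment, 16 h stimulation, 37 °C / Signal: luminescence / Evaluation: per-plate % inhibition versus controls / Benchmarks: DMSO and 10 µM reference inhibitor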
M1 agonist = activates the M1 muscarinic receptor | CHO-M1 cells, Fluo-4 calcium fluorescence, agonist mode; hits give high values | B-score at 10 µM | actives 3% (n = 64,000);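 active = fluorescence rise, raw or as B-score row- and column-corrected plate score, outside the 99.7% band of its plate's samples, either direction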
JNK3 blocker = blocks human JNK3 kinase activity; P53779; inhibition, % at 8 µM; actives 0.61% (n = 60,000); purified JNK3 kinase activity, HTS; in the data active = inhibition above about 17%
BAP1 inh = human BAP1 deubiquitinase inhibition; calls only at 20 µM; recombinant BAP1, Ub-AMC hydrolysis fluorescence kinetic; hits give low values; actives 0.48% (n = 72,000); AID 436;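 active = activity remaining at or below 50% of control, provided the compound also passes the data quality filters; inactive = the rest, including low values that fail the filters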
HER2 expr 66K = lowers expression of human Her2 kinase | HER2 level % of control, % at 10 µM | actives 0.69% (n = 65,000) | AID 645 | SKBR-3 HER2 protein level, AlphaScreen, 18-24 h; hits give low values;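 active = HER2 level under 5% of the carrier-only control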;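 note: lower value means stronger loss of Her2 protein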
M1 antag confirm = M1 muscarinic receptor (rat) antagonism, confirmed. shares compounds with M1 antagonist. CHO-M1 cells, Fluo-4 calcium, ACh EC80 antagonism; hits give low values. calcium response (max-min fluorescence) at 10 µM. actives 43% (n = 1,700). AID 677;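 active = calcium response below the same-plate mean of wells given acetylcholine alone at its 80%-effect dose, minus 3 SD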
mGluR4 antag = mGluR4 (human) activity, M1 antagonist secondary assay | shares compounds with M1 antagonist | CHO-mGluR4 calcium flux, Fluo-4 fluorescence, glutamate EC80; hits give low values | fluorescence response (max-min) at 10 µM | actives 0.9% (n = 1,700);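 active = fluorescence response below the plate's average for near-maximal glutamate wells, less 3 SD of those wells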;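 note: raw unnormalized fluorescence span taken in the window right after glutamate addition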
Of the large screens only hits and unclear results are named; the others gave an inactive call (follow-up assays come after a bar, where shown). In the library only some 6.6% were active in any assay of this set; here they are far more common.

CCOC(=O)c1snc(C(=O)NC2CCCCC2)c1N	M1 antagonist -2.7 (not shown: BAP1 inh) | M1 antag confirm inactive | mGluR4 antag inactive
CCOC(=O)c1cccc(C(=O)Nc2nccs2)n1	none (no result: M1 antagonist, HEK293 NFkB inh, M1 agonist, JNK3 blocker, HER2 expr 66K)
COc1ccc(C2NC(=O)NC(O)(C(F)(F)F)C2C(=O)c2ccc(C)cc2)cc1 (configuration not stated)	M1 antagonist -6.3 | M1 antag confirm 93 | mGluR4 antag inactive
CC1CC=C2C(C#N)=C(N)C(C#N)(C#N)C(c3cccs3)C2C1 (configuration not stated)	M1 agonist 12 (no result: JNK3 blocker, BAP1 inh, HER2 expr 66K)
O=C(Cc1cccs1)N1CCCC(c2nc3c(nnn3Cc3ccccc3Cl)c(=O)[nH]2)C1 (configuration not stated)	none
Cn1nnnc1SCc1ccc(C(=O)Nc2nccs2)cc1	JNK3 blocker 19.9
CS(=O)(=O)c1ccc2nc(NC(=O)CN3CCN(Cc4ccccc4)CC3)sc2c1	M1 antagonist -2.5 | M1 antag confirm inactive | mGluR4 antag inactive
Cc1ccc(S(=O)(=O)/N=C(\CN2CCCCC2)N2CCOCC2)cc1	M1 antagonist -2.6 | M1 antag confirm inactive | mGluR4 antag inactive
CCCn1cnc2c(c1=O)c1nc3ccccc3nc1n2CCC1=CCCCC1	none
CN(C(=O)COC(=O)c1nc(-c2ccccc2)n(-c2ccccc2)n1)C1CCS(=O)(=O)C1 (configuration not stated)	M1 antagonist -4.8 | M1 antag confirm 231 | mGluR4 antag inactive
Nc1cc(N)cc(C(=O)OCc2nc3cc4ccccc4cc3[nH]2)c1	none (no result: M1 antagonist, HEK293 NFkB inh, M1 agonist, JNK3 blocker, HER2 expr 66K)
Cc1ccc(-c2nnc(N3CCN(C(=O)CSc4ncn[nH]4)CC3)c3ccccc23)cc1	M1 antagonist -2.9 | M1 antag confirm inactive | mGluR4 antag inactive
COCCn1c(SCC(=O)Nc2ccc(S(=O)(=O)N3CCOCC3)cc2)nc2ccccc21	M1 antagonist -7.6 | M1 antag confirm 348 | mGluR4 antag inactive
CCOc1ccc(-n2cc(C(=O)N3CCC(C)CC3)c3cc(OC)c(OC)cc3c2=O)cc1	none
CCCCNC(=O)OC1CCS(=O)(=O)C1 (configuration not stated)	none
Cc1cc(C(=O)OCC(=O)N(C)C2CCS(=O)(=O)C2)c(C)n1-c1ccccc1 (configuration not stated)	M1 antagonist -2.7 | M1 antag confirm inactive | mGluR4 antag inactive
COc1ccc(OC)c2sc(N3CCCCC3)nc12	M1 antagonist -4.2 | M1 antag confirm 386 | mGluR4 antag inactive
